In the library only some 3.5% were active in any assay of this set; here they are far more common.
RGS4 inh: human RGS4 inhibition | P49798 | HEK293 M3R/RGS4 inducible, Fluo-4 calcium flux; active compounds read high; triggered by carbachol at its EC20 | B-score at 10 µM | 310,000 compounds, 0.45% hits | AID 463165;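 active = B-score, a plate-corrected calcium signal, over three deviations above library mean, with baseline fluorescence within five deviations of library mean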;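 also: RGS4 expression induced by doxycycline in cells with stable M3 receptor; B-score is computed from the integrated fluorescence ratio over baseline after carbachol; higher B-score means a larger calcium signal and so more RGS4 inhibition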
Target sequence (P49798 whole entry, looked up): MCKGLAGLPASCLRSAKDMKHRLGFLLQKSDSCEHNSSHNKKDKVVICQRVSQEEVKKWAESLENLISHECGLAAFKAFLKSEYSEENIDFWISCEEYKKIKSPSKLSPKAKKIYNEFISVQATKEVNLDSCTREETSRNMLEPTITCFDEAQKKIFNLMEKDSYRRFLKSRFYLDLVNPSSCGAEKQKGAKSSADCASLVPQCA
MrgX1 PAM: human MrgX1 positive allosteric modulation, primary screen. 310,000 compounds, 0.63% hits. AID 588675. Q96LB2. B-score at 10 µM. MrgX1-HEK293, Fluo-4 calcium flux, FDSS; active compounds read high;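 active = plate-corrected calcium response at least 3 library SD above typical, normal starting fluorescence, not activating the receptor alone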;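 also: compound read alongside a low EC10 to EC30 dose of BAM8-22 agonist; peak minus trough fluorescence over baseline measured at the second addition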
Target sequence (Q96LB2 whole entry, looked up): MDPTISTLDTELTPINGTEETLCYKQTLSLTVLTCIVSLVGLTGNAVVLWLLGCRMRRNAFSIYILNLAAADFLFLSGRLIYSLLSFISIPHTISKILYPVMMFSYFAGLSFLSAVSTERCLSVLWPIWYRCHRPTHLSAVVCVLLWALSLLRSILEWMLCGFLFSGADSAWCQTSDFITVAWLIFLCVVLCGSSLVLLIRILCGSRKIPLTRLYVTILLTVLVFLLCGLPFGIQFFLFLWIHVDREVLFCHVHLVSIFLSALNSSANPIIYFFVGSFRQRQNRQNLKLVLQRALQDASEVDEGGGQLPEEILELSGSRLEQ
MrgX1 antag: antagonists of human MrgX1 receptor; Q96LB2; MRGX1-HEK293 calcium flux, Fluo-4, BAM8-22 antagonism; active compounds read low; AID 588676; 310,000 compounds, 1.3% hits; B-score at 10 µM;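 active = calcium-response B-score plate-corrected more than 3 library SD below zero, starting fluorescence within 5 deviations, no agonist response on first addition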;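 also: peak minus trough fluorescence over baseline after final BAM8-22 challenge near maximal dose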
MrgX1 ag: activates human MrgX1 receptor signaling; Q96LB2; MrgX1-HEK293 cells, Fluo-4 calcium fluorescence, agonist mode; active compounds read high; B-score at 10 µM; 310,000 compounds, 0.44% hits;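 active = calcium response B-score plate-corrected fluorescence ratio at least 3 library SD, with starting fluorescence B-score inside 5 SD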
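Material: HEK293 cells stably expressing human MrgX1 receptor | Quantity: 15,000 cells per well | Times: Cells plated overnight, dye loaded 0.5 h 37 °C, 0.5 h room temperature | Measured by: Kinetic Fluo-4 NW fluorescence of intracellular calcium | Control set: Positive and negative controls per plate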
RGS4 act: potentiators or activators of RGS4; B-score at 10 µM; AID 463111; HEK293 M3R/inducible RGS4, carbachol calcium flux Fluo4; active compounds read low; 310,000 compounds, 0.92% hits;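 active = B-score of the integrated calcium signal more than 4 SD below the library mean, with starting fluorescence not abnormally high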;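 also: negative B-score means reduced calcium response which marks RGS4 activation or potentiation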
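Material: M3R-expressing HEK293 line, RGS4 induced by doxycycline | Schedule: Overnight RGS4 induction, 30 min dye load 37 °C, 20 min compound RT | Measured by: Fluo4 fluorescence kinetic imaging of calcium | Read-out: Integrated calcium ratio converted to B score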
RGS4 inh valid: RGS4 inhibitor validation | 1,700 compounds, 65% hits | shares compounds with RGS4 inh | calcium response, % at 10 µM | HEK293 M3R/RGS4, carbachol calcium Fluo-4 fluorescence; carbachol added at its EC20; 0 = buffer wells, 100 = carbachol control;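 active = duplicate-averaged calcium response above the buffer-only control mean plus 5 SD of those controls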;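 also: integrated fluorescence ratio F max minus min over baseline F0; higher response in RGS4-induced cells means RGS4 inhibition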
RGS4 uninduced: non-induced cell nonspecific activity of RGS4 inhibitors; shares compounds with RGS4 inh; HEK293 M3R non-induced, carbachol calcium Fluo-4; submaximal (EC20) carbachol stimulus; buffer wells 0%, carbachol control wells 100%; activity (percent), % at 10 µM; 1,900 compounds, 20% hits; call rule not given here;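 also: RGS4 induction absent so cells express M3R without RGS4; higher means more calcium signal and flags a non-specific hit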
RGS4 inh ctr2: second counter-screen for RGS4 inhibitors: non-induced cells without carbachol | 1,900 compounds, 22% hits | shares compounds with RGS4 inh | AID 493001 | calcium response (agonist-mode artifact), % at 10 µM | HEK293 M3R/RGS4 non-induced, Fluo-4 calcium, no carbachol; normalised: buffer wells 0%, carbachol wells 100%;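 active = duplicate-averaged calcium rise in uninduced cells above buffer wells' mean plus 5 SD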
MrgX1 ag confirm: confirmation of human MrgX1 receptor agonists; MrgX1-HEK293, Fluo-4 calcium fluorescence, FDSS; shares compounds with MrgX1 ag; 600 compounds, 78% hits; AID 602412; activation, % at 10 µM;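 active = calcium signal rise, corrected for plate position, at least 3 library SD high, with starting brightness within 5 such deviations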
MrgX1 allo conf: reconfirmed allosteric activator of human MrgX1 receptor; MrgX1-HEK293, Fluo-4 calcium fluorescence, FDSS; 1,200 compounds, 13% hits; activation (ratio percentage), % at 10 µM; AID 602413; shares compounds with MrgX1 PAM;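 active = ratio at least 3 SD above the weak peptide control, stable starting fluorescence, no direct agonism earlier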;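 also: compound followed by low BAM8-22 agonist challenge near EC20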
HEK293 Ca flux: counter-screen for MrgX1 antagonists: effect in parental HEK293 cells | shares compounds with MrgX1 antag | Fluo-4 calcium fluorescence, FDSS | fluorescence ratio F(max-min)/F0 at 10 µM | 4,000 compounds, 2% hits | AID 624111;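 active = duplicate-averaged calcium fluorescence ratio at least three times the standard deviation of buffer wells, a nonspecific response in parental cells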
HEK293 Ca counter: activity in parental HEK293 cells without MrgX1; 4,000 compounds, 0.4% hits; fluorescence ratio F(max-min)/F0 at 10 µM; shares compounds with MrgX1 antag; AID 624114; parental HEK293 calcium flux, Fluo-4 fluorescence ratio; active compounds read high;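 active = calcium fluorescence ratio, averaged over duplicates, at least 3 SD of the buffer-well ratio, meaning a nonspecific response in receptor-free cells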;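 also: untransfected parental HEK293 lacking MrgX1 used as counterscreen for MrgX1 allosteric activators; fluorescence change taken during the second addition on a kinetic imager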
HEK293 Ca cntr2: counter-screen for MrgX1 activators: effect in parental HEK293 cells | shares compounds with MrgX1 antag | AID 624115 | fluorescence ratio F(max-min)/F0 at 10 µM | 4,000 compounds, 8.7% hits | Fluo-4 calcium fluorescence (FDSS); active compounds read high;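 active = calcium fluorescence ratio at least three times the spread of buffer wells, meaning a non-specific response in parental cells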
Numbers stand for hits; n = inactive; x = no result shown.

SMILES	RGS4 inh	MrgX1 PAM	MrgX1 antag	MrgX1 ag	RGS4 act	RGS4 inh valid	RGS4 uninduced	RGS4 inh ctr2	others
O=C(O)[C@H]1NC[C@H]2C[C@H]21	n	n	n	n	n	x	x	x
CN1C(=O)/C(=C\c2ccc(Br)s2)C(=O)NC1=S	19.4	n	n	n	n	5.5%	n	n
CCN(CC)P(=O)(NC(=O)C(Cl)(Cl)Cl)N(CC)CC.[Cl-].[Cl-].[Cl-].[Nd+3]	n	n	n	n	n	x	x	x
CCOC(=O)C1CCN(Cc2ccc(Cl)nc2)CC1	5.52	n	n	n	n	9.5%	30.0%	n
CCCCCn1c(=O)c(C(=O)Nc2cccc(C)n2)c(O)c2ccccc21	n	n	n	n	n	x	x	x
Cc1cccc2c1N(N=O)CCC2	n	n	n	n	n	x	x	x
CN1CCc2nc(SCC(=O)OC(C)(C)C)c(C#N)cc2C1	n	n	n	n	n	x	x	x
CC(C)(C)C(=O)OCC12CCC(O1)C1(C)C(=O)OCC21 (stereo unspecified)	n	n	n	n	n	x	x	x
Cn1cccc1/C=C1/C(=O)NC(=O)N(Cc2ccc(F)cc2)C1=O	n	n	n	n	n	n	n	9.0%
O=C1NC(=O)N(c2ccccc2)C(=O)/C1=C\C=C\c1ccccc1	16.1	n	n	n	n	114.5%	31.0%	24.5%
NCC(O)c1cc(O)c(O)cc1F (stereo unspecified)	x	6.54	n	n	x	x	x	x	MrgX1 allo conf=n;HEK293 Ca flux=n;HEK293 Ca counter=n;HEK293 Ca cntr2=n
COc1ccc(CNC(=O)C(NC(C)=O)C(C)C)cc1OC (stereo unspecified)	n	n	n	n	n	x	x	x
CC(Cc1ccccc1)NC(=O)/C=C/C(=O)O (stereo unspecified)	n	n	n	n	n	x	x	x
Cc1ccc(C(O)P(=O)(Oc2ccccc2)Oc2ccccc2)cc1 (stereo unspecified)	n	n	n	n	n	x	x	x
OCC[N+]12CCC(CC1)C(C(O)(c1ccccc1)c1ccccc1)C2 (stereo unspecified)	n	n	n	n	n	x	x	x
COC(=O)C1=C(c2cc3ccccc3o2)C[C@@H]2CC[C@H]1N2C(=O)NCc1ccc(F)cc1	n	7.9	n	n	n	x	x	x	MrgX1 allo conf=n;HEK293 Ca flux=n;HEK293 Ca counter=n;HEK293 Ca cntr2=n
COc1ccc(CCC(=O)NCCc2cnc[nH]2)cc1	n	n	n	n	n	x	x	x
CN1C(=O)C(=Cc2ccc(-c3cccc(Cl)c3)o2)C(=O)N(C)C1=O	5	n	n	n	n	22.0%	34.0%	52.5%
Cc1ccc(Sc2ccc(C=C3C(=O)N(C)C(=O)N(C)C3=O)o2)cc1	n	n	n	n	n	n	n	79.5%
N#CSCC(=O)N1c2ccccc2CCc2ccccc21	n	8.5	n	n	n	x	x	x	MrgX1 allo conf=n;HEK293 Ca flux=n;HEK293 Ca counter=n;HEK293 Ca cntr2=n
OC1(c2ccc(F)cc2)CC2CCC(C1)N2Cc1nnnn1C1CCCCC1 (stereo unspecified)	n	n	n	n	n	x	x	x
O=c1[nH]c(=O)n(CCC2=CCCCC2)c(O)c1/C=N/Nc1cccc2ccccc12	5.69	n	n	n	n	9.0%	n	n
C=Cn1c(P(=S)(N2CCOCC2)N2CCOCC2)cc2c1CCCC2	n	n	n	66.1	n	x	x	x	MrgX1 ag confirm=n;HEK293 Ca flux=n;HEK293 Ca counter=n;HEK293 Ca cntr2=n
CCCN1C2CCCC1CC(NC(C)=O)C2 (stereo unspecified)	n	n	n	49.9	n	x	x	x	MrgX1 ag confirm=n;HEK293 Ca flux=n;HEK293 Ca counter=n;HEK293 Ca cntr2=n
Cc1cccc(NP(=O)(Oc2ccccc2F)Oc2ccccc2F)c1C	4.88	n	n	n	n	n	n	n
SMILES	RGS4 inh	MrgX1 PAM	MrgX1 antag	MrgX1 ag	RGS4 act	RGS4 inh valid	RGS4 uninduced	RGS4 inh ctr2	others
O=C(Cc1ccccc1)Oc1ccccc1N1C(=O)CCC1=O	n	n	n	n	n	x	x	x
CCCN1CCc2cc(O)cc3c2[C@H]1Cc1ccc(O)c(O)c1-3	10.5	n	n	30.9	n	65.0%	n	n	MrgX1 ag confirm=n;HEK293 Ca flux=n;HEK293 Ca counter=n;HEK293 Ca cntr2=n
CN1CC(C(=O)c2cccs2)C(c2ccc(Cl)cc2)C1 (stereo unspecified)	n	n	n	n	n	x	x	x
Cc1ccc(-c2cc(-c3ccc(C)cc3)[n+](-c3ccccc3)c(-c3ccc(C)cc3)c2)cc1	n	n	n	77.4	-10.7	x	x	x	MrgX1 ag confirm=350.6%;HEK293 Ca flux=n;HEK293 Ca counter=n;HEK293 Ca cntr2=81.8
Cc1ccc(-c2cc(-c3ccc(C)cc3)[n+](-c3ccc(C(=O)[O-])cc3)c(-c3ccc(C)cc3)c2)cc1	n	n	n	n	n	x	x	x
Cc1cc(C)cc(N2C(=O)NC(=O)/C(=C\C=C\c3ccco3)C2=O)c1	23.3	n	n	n	n	59.0%	80.0%	36.0%
COc1ccc(OC)c(N2C(=O)NC(=O)/C(=C\c3ccc([N+](=O)[O-])s3)C2=O)c1	8.03	n	n	n	n	18.5%	n	n
COc1ccc(NC2(C#N)CCCCC2)cc1	n	n	n	n	n	x	x	x
O=C(c1n[nH]c(=O)c2ccccc12)N1CCC2(CC1)OCCO2	n	n	n	n	n	x	x	x
CCc1cc2c(s1)NC(=O)CN=C2c1cccs1	5.96	n	n	n	n	24.5%	31.0%	n
CCOc1ccc(N2C(=O)/C(=C\c3cccs3)C(=O)NC2=S)cc1	n	n	n	n	n	x	n	n
CCOc1ccc(Br)c(C2(O)CC(C)N(C)CC2C)c1 (stereo unspecified)	n	n	n	n	n	x	x	x
CCCCCCN1CCN(c2ccc(Cl)cc2)CC1	n	n	n	n	n	x	x	x

Screening data as filed in PubChem BioAssay.
